Converted amounts (≈) assume the structure as drawn.
How the values were obtained:
Format in all cases: functional
Staphylococcus aureus [1] = experiment: Antimicrobial activity against tetracycline-susceptible Staphylococcus aureus isolate 101 by CLSI dilution method
Staphylococcus aureus [2] = experiment: Antimicrobial activity against methicillin-, tetracycline-resistant Staphylococcus aureus isolate 161 harboring tetM gene by CLSI dilution method
Staphylococcus aureus [3] = experiment: Antimicrobial activity against tetracycline-resistant Staphylococcus aureus isolate 158 harboring tetK gene by CLSI dilution method
Enterococcus faecalis [4] = experiment: Antimicrobial activity against tetracycline-susceptible Enterococcus faecalis isolate 103 by CLSI dilution method
How it was run: (§1)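 Broth microdilution per CLSI in fresh cation-adjusted Mueller Hinton broth, kept at 4 °C before testing, with defibrinated horse blood added as appropriate. Strains were from ATCC. MIC in µg/mL. Runs were accepted when comparator antibiotics against ATCC quality-control strains fell within recommended ranges.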

Streptococcus pneumoniae [5] = experiment: Antimicrobial activity against tetracycline-susceptible Streptococcus pneumoniae isolate 106 by CLSI dilution method; how it was run: as §1
Escherichia coli [6] = experiment: Antimicrobial activity against tetracycline-susceptible Escherichia coli isolate 107 by CLSI dilution method; how it was run: as §1
Escherichia coli [7] = experiment: Antimicrobial activity against tetracycline-resistant Escherichia coli isolate 155 harboring tetA gene by CLSI dilution method
Acinetobacter baumannii = experiment: Antimicrobial activity against tetracycline-susceptible Acinetobacter baumannii isolate 110 by CLSI dilution method; how it was run: as §1
Pseudomonas aeruginosa = experiment: Antimicrobial activity against tetracycline-susceptible Pseudomonas aeruginosa isolate 111 by CLSI dilution method; how it was run: as §1
Enterobacter cloacae = experiment: Antimicrobial activity against tetracycline-susceptible Enterobacter cloacae isolate 108 by CLSI dilution method; how it was run: as §1
Klebsiella pneumoniae [8] = experiment: Antimicrobial activity against tetracycline-susceptible Klebsiella pneumoniae isolate 109 by CLSI dilution method; how it was run: as §1
Klebsiella pneumoniae [9] = experiment: Antimicrobial activity against tetracycline-resistant Klebsiella pneumoniae isolate 153 harboring tetA gene by CLSI dilution method
Streptococcus pneumoniae [10] = experiment: Antimicrobial activity against tetracycline-resistant Streptococcus pneumoniae isolate 160 harboring tetM gene by CLSI dilution method
Enterococcus faecalis [11] = experiment: Antimicrobial activity against tetracycline-resistant Enterococcus faecalis isolate 159 harboring […] gene by CLSI dilution method

SMILES	MIC (Staphylococcus aureus [1])	MIC (Staphylococcus aureus [2])	MIC (Staphylococcus aureus [3])	MIC (Enterococcus faecalis [4])	MIC (Streptococcus pneumoniae [5])	MIC (Escherichia coli [6])	MIC (Escherichia coli [7])	MIC (Acinetobacter baumannii)	MIC (Pseudomonas aeruginosa)	MIC (Enterobacter cloacae)	MIC (Klebsiella pneumoniae [8])	MIC (Klebsiella pneumoniae [9])	MIC (Streptococcus pneumoniae [10])	MIC (Enterococcus faecalis [11])
CN(C)[C@@H]1C(O)=C(C(N)=O)C(=O)[C@@]2(O)C(O)=C3C(=O)c4c(cc5c(N)cccc5c4O)C[C@H]3C[C@@H]12	2 µg/mL (≈ 4.17 µM)	4 µg/mL (≈ 8.34 µM)	2 µg/mL (≈ 4.17 µM)	4 µg/mL (≈ 8.34 µM)	2 µg/mL (≈ 4.17 µM)	> 32 µg/mL	> 32 µg/mL	8 µg/mL (≈ 16.7 µM)	> 32 µg/mL	> 32 µg/mL	> 32 µg/mL	> 32 µg/mL		
COc1c2c(c(O)c3cc(F)ccc13)C(=O)C1=C(O)[C@]3(O)C(=O)C(C(N)=O)=C(O)[C@@H](N(C)C)[C@@H]3C[C@@H]1C2	0.125 µg/mL (≈ 0.244 µM)	0.5 µg/mL (≈ 0.976 µM)	0.125 µg/mL (≈ 0.244 µM)	0.5 µg/mL (≈ 0.976 µM)		16 µg/mL (≈ 31.2 µM)	16 µg/mL (≈ 31.2 µM)	1 µg/mL (≈ 1.95 µM)	> 32 µg/mL	> 32 µg/mL	32 µg/mL (≈ 62.4 µM)	> 32 µg/mL	8 µg/mL (≈ 15.6 µM)	
COc1c2c(c(O)c3cc(CN(C)C)ccc13)C(=O)C1=C(O)[C@]3(O)C(=O)C(C(N)=O)=C(O)[C@@H](N(C)C)[C@@H]3C[C@@H]1C2	0.25 µg/mL (≈ 0.453 µM)	2 µg/mL (≈ 3.63 µM)	0.25 µg/mL (≈ 0.453 µM)	0.25 µg/mL (≈ 0.453 µM)	0.0156 µg/mL (≈ 0.0283 µM)		8 µg/mL (≈ 14.5 µM)	1 µg/mL (≈ 1.81 µM)	32 µg/mL (≈ 58 µM)		4 µg/mL (≈ 7.25 µM)		0.25 µg/mL (≈ 0.453 µM)	
CN(C)Cc1ccc2c(F)c3c(c(O)c2c1)C(=O)C1=C(O)[C@]2(O)C(=O)C(C(N)=O)=C(O)[C@@H](N(C)C)[C@@H]2C[C@@H]1C3	0.5 µg/mL (≈ 0.927 µM)		0.25 µg/mL (≈ 0.463 µM)	0.25 µg/mL (≈ 0.463 µM)	0.0156 µg/mL (≈ 0.0289 µM)		4 µg/mL (≈ 7.41 µM)	0.5 µg/mL (≈ 0.927 µM)	32 µg/mL (≈ 59.3 µM)	4 µg/mL (≈ 7.41 µM)	2 µg/mL (≈ 3.71 µM)	4 µg/mL (≈ 7.41 µM)	8 µg/mL (≈ 14.8 µM)	1 µg/mL (≈ 1.85 µM)
CCCN(CCC)c1c2c(c(O)c3cc(CN4CCC4)ccc13)C(=O)C1=C(O)[C@]3(O)C(=O)C(C(N)=O)=C(O)[C@@H](N(C)C)[C@@H]3C[C@@H]1C2	0.5 µg/mL (≈ 0.79 µM)		0.5 µg/mL (≈ 0.79 µM)	0.5 µg/mL (≈ 0.79 µM)	0.125 µg/mL (≈ 0.198 µM)	32 µg/mL (≈ 50.6 µM)	> 32 µg/mL	8 µg/mL (≈ 12.6 µM)	> 32 µg/mL	> 32 µg/mL	> 32 µg/mL	> 32 µg/mL	0.5 µg/mL (≈ 0.79 µM)	4 µg/mL (≈ 6.32 µM)
CNC(=O)Oc1c2c(c(O)c3cc(CN4CCC4)ccc13)C(=O)C1=C(O)[C@]3(O)C(=O)C(C(N)=O)=C(O)[C@@H](N(C)C)[C@@H]3C[C@@H]1C2	8 µg/mL (≈ 13.2 µM)			8 µg/mL (≈ 13.2 µM)	1 µg/mL (≈ 1.65 µM)	32 µg/mL (≈ 52.8 µM)	> 32 µg/mL	> 32 µg/mL	> 32 µg/mL	> 32 µg/mL	> 32 µg/mL	> 32 µg/mL	4 µg/mL (≈ 6.59 µM)	
CN(C)[C@@H]1C(O)=C(C(N)=O)C(=O)[C@@]2(O)C(O)=C3C(=O)c4c(cc5cc(N)ccc5c4O)C[C@H]3C[C@@H]12				4 µg/mL (≈ 8.34 µM)	2 µg/mL (≈ 4.17 µM)	> 32 µg/mL	> 32 µg/mL	16 µg/mL (≈ 33.4 µM)	> 32 µg/mL	> 32 µg/mL	> 32 µg/mL	> 32 µg/mL	8 µg/mL (≈ 16.7 µM)	
CN(C)CCOc1c2c(c(O)c3cc(CN4CCC4)ccc13)C(=O)C1=C(O)[C@]3(O)C(=O)C(C(N)=O)=C(O)[C@@H](N(C)C)[C@@H]3C[C@@H]1C2	4 µg/mL (≈ 6.44 µM)	8 µg/mL (≈ 12.9 µM)	4 µg/mL (≈ 6.44 µM)	8 µg/mL (≈ 12.9 µM)	1 µg/mL (≈ 1.61 µM)	8 µg/mL (≈ 12.9 µM)	> 32 µg/mL	> 32 µg/mL	> 32 µg/mL	16 µg/mL (≈ 25.8 µM)	32 µg/mL (≈ 51.6 µM)	> 32 µg/mL	2 µg/mL (≈ 3.22 µM)	
CN(C)[C@@H]1C(O)=C(C(N)=O)C(=O)[C@@]2(O)C(O)=C3C(=O)c4c(cc5ccccc5c4O)C[C@H]3C[C@@H]12	1 µg/mL (≈ 2.15 µM)	1 µg/mL (≈ 2.15 µM)		0.5 µg/mL (≈ 1.08 µM)	0.25 µg/mL (≈ 0.538 µM)	> 32 µg/mL	> 32 µg/mL	8 µg/mL (≈ 17.2 µM)	> 32 µg/mL				0.25 µg/mL (≈ 0.538 µM)	
CN(C)[C@@H]1C(O)=C(C(N)=O)C(=O)[C@@]2(O)C(O)=C3C(=O)c4c(cc5ccc(CN6CCC6)cc5c4O)C[C@H]3C[C@@H]12	0.5 µg/mL (≈ 0.937 µM)	2 µg/mL (≈ 3.75 µM)	0.5 µg/mL (≈ 0.937 µM)	0.5 µg/mL (≈ 0.937 µM)	0.125 µg/mL (≈ 0.234 µM)	1 µg/mL (≈ 1.87 µM)	8 µg/mL (≈ 15 µM)		32 µg/mL (≈ 60 µM)		4 µg/mL (≈ 7.5 µM)	8 µg/mL (≈ 15 µM)	0.25 µg/mL (≈ 0.469 µM)	4 µg/mL (≈ 7.5 µM)
CN(C)[C@@H]1C(O)=C(C(N)=O)C(=O)[C@@]2(O)C(O)=C3C(=O)c4c(cc5c(CN6CCC6)cccc5c4O)C[C@H]3C[C@@H]12	1 µg/mL (≈ 1.87 µM)	4 µg/mL (≈ 7.5 µM)	0.5 µg/mL (≈ 0.937 µM)	2 µg/mL (≈ 3.75 µM)	0.25 µg/mL (≈ 0.469 µM)	8 µg/mL (≈ 15 µM)	> 32 µg/mL	32 µg/mL (≈ 60 µM)	> 32 µg/mL		16 µg/mL (≈ 30 µM)	> 32 µg/mL	2 µg/mL (≈ 3.75 µM)	
CN(C)[C@@H]1C(O)=C(C(N)=O)C(=O)[C@@]2(O)C(O)=C3C(=O)c4c(cc5ccc(CN6CC(C#N)C6)cc5c4O)C[C@H]3C[C@@H]12	1 µg/mL (≈ 1.79 µM)	2 µg/mL (≈ 3.58 µM)	1 µg/mL (≈ 1.79 µM)	1 µg/mL (≈ 1.79 µM)	0.25 µg/mL (≈ 0.448 µM)	4 µg/mL (≈ 7.16 µM)	> 32 µg/mL		> 32 µg/mL		8 µg/mL (≈ 14.3 µM)	32 µg/mL (≈ 57.3 µM)	1 µg/mL (≈ 1.79 µM)	4 µg/mL (≈ 7.16 µM)
CN(C)C1CN(Cc2ccc3cc4c(c(O)c3c2)C(=O)C2=C(O)[C@]3(O)C(=O)C(C(N)=O)=C(O)[C@@H](N(C)C)[C@@H]3C[C@@H]2C4)C1	2 µg/mL (≈ 3.47 µM)		1 µg/mL (≈ 1.73 µM)	1 µg/mL (≈ 1.73 µM)	0.0625 µg/mL (≈ 0.108 µM)		16 µg/mL (≈ 27.7 µM)	4 µg/mL (≈ 6.94 µM)	> 32 µg/mL			8 µg/mL (≈ 13.9 µM)	1 µg/mL (≈ 1.73 µM)	
CN(C)Cc1cccc2c(O)c3c(cc12)C[C@H]1C[C@H]2[C@H](N(C)C)C(O)=C(C(N)=O)C(=O)[C@@]2(O)C(O)=C1C3=O	1 µg/mL (≈ 1.92 µM)		0.5 µg/mL (≈ 0.959 µM)	1 µg/mL (≈ 1.92 µM)	0.25 µg/mL (≈ 0.479 µM)	4 µg/mL (≈ 7.67 µM)	> 32 µg/mL	16 µg/mL (≈ 30.7 µM)	> 32 µg/mL	> 32 µg/mL		> 32 µg/mL	2 µg/mL (≈ 3.83 µM)	32 µg/mL (≈ 61.4 µM)
COc1c2c(c(O)c3cc(CNC(C)(C)C)ccc13)C(=O)C1=C(O)[C@]3(O)C(=O)C(C(N)=O)=C(O)[C@@H](N(C)C)[C@@H]3C[C@@H]1C2	0.25 µg/mL (≈ 0.431 µM)		0.25 µg/mL (≈ 0.431 µM)	0.25 µg/mL (≈ 0.431 µM)	0.0156 µg/mL (≈ 0.0269 µM)	1 µg/mL (≈ 1.73 µM)	8 µg/mL (≈ 13.8 µM)	2 µg/mL (≈ 3.45 µM)	16 µg/mL (≈ 27.6 µM)			8 µg/mL (≈ 13.8 µM)	0.5 µg/mL (≈ 0.863 µM)	
